Screening data: PubChem BioAssay, several laboratories
ATG4B inh: ATG4B (human) cysteine protease inhibition; 340,000 tested, 0.51% active; ATG4B cleavage of LC3-PLA2, NBD-HPC fluorescence, 1 h; inhibition, % at 8.33 µM; Q9Y4P1; in the data active = inhibition above about 40%
MPTP inh: inhibitors of mitochondrial permeability transition pore; inhibition, % at 10 µM; isolated mouse mitochondria, Ca2+ swelling absorbance, 30 min; 360,000 tested, 1.4% active;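 active = inhibition of 50% or more, scaled per plate between neutral and stimulator controls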
MC4R barr agon: agonists of human melanocortin 4 receptor (MC4R) beta-arrestin; U2OS MC4R beta-arrestin complementation, luminescence; percent of melanotan II response, DMSO zero; activation, % at 8.9 µM; 360,000 tested, 0.98% active; AID 540308;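 active = activation above a per-plate cutoff, the mean activation of sample wells on that plate plus 3 SD, cut at about 8% in these data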
Target sequence (P32245 whole entry, looked up): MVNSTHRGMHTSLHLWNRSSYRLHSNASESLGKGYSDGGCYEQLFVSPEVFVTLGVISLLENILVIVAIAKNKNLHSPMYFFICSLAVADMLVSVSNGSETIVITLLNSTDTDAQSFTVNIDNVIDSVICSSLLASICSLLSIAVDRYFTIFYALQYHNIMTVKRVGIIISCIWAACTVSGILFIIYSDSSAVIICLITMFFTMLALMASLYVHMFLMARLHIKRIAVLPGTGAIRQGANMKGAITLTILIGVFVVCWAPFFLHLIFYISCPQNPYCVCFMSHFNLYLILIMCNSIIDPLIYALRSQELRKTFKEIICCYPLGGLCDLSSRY
SMARCA2 act: increases SMARCA2 function in MMTV reporter cells; MG213 cells, MMTV-luciferase reporter, dexamethasone, overnight; activation, % at 9.1 µM; 370,000 tested, 1% active; AID 652017; in the data active = activation above about 7.8%
MC4R antag cAMP: antagonists of human melanocortin 4 receptor (MC4R). P32245. inhibition, % at 6.5 µM. 360,000 tested, 0.48% active. MC4R-expressing cells, MTII-stimulated cAMP, LANCE TR-FRET;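 active = inhibition above its plate's cutoff, the mean of tested wells on that plate plus 3 SD, cut at about 29% in these data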
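Material: human MC4R-expressing U2OS cells. Probe or stimulus: Melanotan II challenge. Dosing: 6.5 µM single dose. Times: 30-min compound, 1-h challenge, 1-h detection, room temperature. Technique: TR-FRET with Eu-cAMP and labeled anti-cAMP, 671 nm. Replication: singlicate.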
ATG4B confirm: confirmation of human ATG4B inhibitors. ATG4B protease fluorescent substrate cleavage assay. 320 tested, 92% active. shares compounds with ATG4B inh. AID 504757. inhibition, % at 8.33 µM; in the data active = inhibition above about 39%
PLA2 ctr: inhibits human PLA2, flagging false ATG4B inhibitors; shares compounds with ATG4B inh; purified PLA2, NBD-C6-HPC fluorescence, 45 min; inhibition, % at 8.33 µM; 1,600 tested, 66% active; in the data active = inhibition above about 50%
Target sequence (P04054 whole entry, looked up): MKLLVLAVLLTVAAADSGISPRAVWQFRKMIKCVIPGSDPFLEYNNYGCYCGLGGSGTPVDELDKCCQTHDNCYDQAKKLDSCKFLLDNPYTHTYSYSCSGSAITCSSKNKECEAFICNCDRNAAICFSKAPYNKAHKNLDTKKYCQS
Of the large screens only hits and unclear results are named; the others gave an inactive call (follow-up assays come after a bar, where shown). This is a sample that favours compounds with a hit; in the whole collection about 4.1% have one here.

O=C(O)c1ccc(NC(=O)c2ccccc2NC(=O)c2cccc(F)c2)cc1	none
Cc1ccc(NC(=O)c2sc(N)nc2-c2ccccc2)cc1C	none
O=C(Cn1cccc1C(=O)c1ccccc1)NCCc1ccc(Cl)cc1	ATG4B inh 45 | PLA2 ctr 53
O=C(NC1CCCC1)[C@@H]1CCCN1C(=O)[C@@H](NC(=O)N1CCOCC1)C1CCCCC1	none (no result: ATG4B inh, MPTP inh, MC4R barr agon, MC4R antag cAMP)
N#CC(C#N)=C1C=CC=CN1/C(=C\c1ccco1)C(=O)c1ccc(Br)cc1	none
Cc1c(N=Cc2ccco2)c(=O)n(-c2ccccc2)n1C	none
NC(=O)CSc1nc2ccc([N+](=O)[O-])cc2[nH]1	ATG4B inh 42 | ATG4B confirm 69 | PLA2 ctr inactive
Cc1cc(=O)oc2cc(OCC(=O)Nc3cccc(S(=O)(=O)N(C)C)c3)ccc12	ATG4B inh 40.0 | PLA2 ctr inactive
O=C1/C(=C/c2c[nH]c3ccccc23)CCC/C1=C\c1c[nH]c2ccccc12	ATG4B inh 75 | PLA2 ctr 75
CCOC(=O)CC[C@H]1CC[C@]2(CCCN(C(=O)c3ccccc3)C2)O1	none (no result: ATG4B inh, MPTP inh, MC4R barr agon, MC4R antag cAMP)
COc1cc(NC(=O)c2cc(OC)c(OC)c(OC)c2)c2ncccc2c1	none
COc1ccc2c(c1)[C@H]1[C@H](CO2)[C@H](c2ccccc2)[C@]2(C)C(=O)Nc3ccc(C)cc3C(=O)N12	none
COCc1ccc(C(=O)N2CCCC(Nc3ccc(C(C)C)cc3)C2)o1 (stereo not given)	ATG4B inh 53 | PLA2 ctr 59
COc1ccc2nc(NC(=O)Nc3ccccc3)sc2c1	none
O=C(CCCn1c(=S)[nH]c2cc3c(cc2c1=O)OCO3)N1CCN(c2ccccc2F)CC1	ATG4B inh 50.6 | PLA2 ctr 53.7
C=Cc1ccc(COC(=O)c2cn(CC)c3nc(C)ccc3c2=O)cc1	ATG4B inh 40 | PLA2 ctr inactive
Cc1nn(CCCC(=O)Nc2cc(Oc3ccc(F)cc3)cc([N+](=O)[O-])c2)c(C)c1[N+](=O)[O-]	ATG4B inh 56.3 | PLA2 ctr 60.4
COC(=O)[C@]12C[C@H](CC(=O)NCc3cccc4ccccc34)C(=O)N(Cc3ccco3)C1=C[C@H](COCc1ccccc1)O[C@@H]2C	none (no result: ATG4B inh, MPTP inh, MC4R barr agon, MC4R antag cAMP)
FC(F)(F)c1ccccc1NC(=S)OC1CCC12CCC(c1ccccc1)CC2 (stereo not given)	none (no result: ATG4B inh, MPTP inh, MC4R barr agon, MC4R antag cAMP)
CCC(C(=O)Nc1ccccc1N1CCCC1)c1cccc(OC)c1 (stereo not given)	none (no result: ATG4B inh, MPTP inh, MC4R barr agon, MC4R antag cAMP)
Cc1ccc(S(=O)(=O)NCC2CCN(C(=O)C(=O)c3cccs3)CC2)cc1	none (no result: ATG4B inh, MPTP inh, MC4R barr agon, MC4R antag cAMP)
NC(=O)CSc1nnc(-c2cccs2)n1Cc1ccco1	none
C=CCn1c(Cc2cccs2)nnc1SCC(=O)Nc1ccc(C)cc1	none (no result: ATG4B inh, MPTP inh, MC4R barr agon, MC4R antag cAMP)
COc1ccccc1-n1cnc2c(c1=O)c1nc3ccccc3nc1n2-c1ccc(C)c(C)c1	ATG4B inh 44 | PLA2 ctr inactive
Cc1ccccc1NC(=O)CN1C(=O)S/C(=C\c2ccc(-c3cc(C(=O)O)ccc3C)o2)C1=O	ATG4B inh 42.2 | ATG4B confirm 54.7 | PLA2 ctr inactive
Cc1ncc(CC(=O)n2cc(C(=O)c3cc(F)ccc3O)cn2)s1	ATG4B inh 40.6 | PLA2 ctr 50.3
O=C(CSc1nc2c(c(=O)n1-c1ccc(Cl)cc1)SCC2)Nc1nccs1	ATG4B inh 60.9 | PLA2 ctr 80.5
O=C1Nc2ccc(Cl)cc2C12Nc1ccccc1-c1nnc(SCc3ccccc3F)nc1O2 (stereo not given)	ATG4B inh 49.5 | PLA2 ctr 63.2
CCCCCCCCN1C(=O)[C@@H](CC(=O)NCC2CCCCC2)C[C@@]2(C(=O)OC)C1=C[C@H](COCc1ccccc1)O[C@@H]2C	none (no result: ATG4B inh, MPTP inh, MC4R barr agon, MC4R antag cAMP)
CCC[C@@H](/C=C/C(=O)OC(C)(C)C)Sc1ccc(N)cc1	none (no result: ATG4B inh, MPTP inh, MC4R barr agon, MC4R antag cAMP)
CCCCN1CN2Cc3cc(OC)ccc3C2CS1(=O)=O (stereo not given)	none (no result: ATG4B inh, MPTP inh, MC4R barr agon, MC4R antag cAMP)
CC1CCN(c2ccc(C(=O)O)cc2NS(=O)(=O)c2ccc(C(C)(C)C)cc2)CC1	none (no result: ATG4B inh, MPTP inh, MC4R barr agon, MC4R antag cAMP)
CCN1CCN(c2c(Cl)cccc2NC(=O)c2ccc3c(c2)OCCO3)CC1	ATG4B inh 64.9 | PLA2 ctr 66.8
